# Tests used:
# Format in all cases: functional
# HT-29 [1] = assay: Upregulation of HOXB8 gene expression in human HT-29 cells at IC50 after 48 hrs by cDNA microarray technique relative to control
# MCF7 [2] = assay: Upregulation of CRTAM gene expression in human MCF7 cells at IC50 after 48 hrs by cDNA microarray technique relative to control
# MCF7 [3] = assay: Upregulation of SPACA3 gene expression in human MCF7 cells at IC50 after 48 hrs by cDNA microarray technique relative to control
# MCF7 [4] = assay: Down regulation of FLJ22955 gene expression in human MCF7 cells at IC50 after 48 hrs by cDNA microarray technique relative to control
# Outline: (§1)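 Cells (8 × 10⁶) were cultured in DMEM with 10% heat-inactivated FBS at 37 °C under 5% CO₂. They were exposed for 48 h to compound at its IC₅₀, with DMSO-treated parallel cultures as controls (final DMSO ≤0.1% v/v). Total RNA was isolated by trizol/chloroform phase separation, RNeasy column cleanup and on-column DNase, then quantified by OD260/OD280. Expression was profiled by cDNA microarray relative to control.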
# HT-29 [5] = assay: Down regulation of GBP1 gene expression in human HT-29 cells at IC50 after 48 hrs by cDNA microarray technique relative to control; outline: as §1
# HT-29 [6] = assay: Upregulation of TREM4 gene expression in human HT-29 cells at IC50 after 48 hrs by cDNA microarray technique relative to control
# MCF7 [7] = assay: Down regulation of FLJ37562 gene expression in human MCF7 cells at IC50 after 48 hrs by cDNA microarray technique relative to control; outline: as §1
# MCF7 [8] = assay: Down regulation of DKFZp667G2110 gene expression in human MCF7 cells at IC50 after 48 hrs by cDNA microarray technique relative to control
# Outline: (§2)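 8 × 10⁶ cells exposed 48 h to compound at its IC50 concentration; total RNA isolated with trizol/chloroform and RNeasy columns including on-column DNase step; RNA quantified by OD 260/280; DMSO-treated cultures as control.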
# HT-29 [9] = assay: Down regulation of TRPA1 gene expression in human HT-29 cells at IC50 after 48 hrs by cDNA microarray technique relative to control
# HT-29 [10] = assay: Down regulation of PGLYRP4 gene expression in human HT-29 cells at IC50 after 48 hrs by cDNA microarray technique relative to control
# MCF7 [11] = assay: Down regulation of PGLYRP4 gene expression in human MCF7 cells at IC50 after 48 hrs by cDNA microarray technique relative to control
# MCF7 [12] = assay: Down regulation of SNTG1 gene expression in human MCF7 cells at IC50 after 48 hrs by cDNA microarray technique relative to control
# HT-29 [13] = assay: Down regulation of LIN28 gene expression in human HT-29 cells at IC50 after 48 hrs by cDNA microarray technique relative to control; outline: as §1
# HT-29 [14] = assay: Down regulation of P53AIP1 gene expression in human HT-29 cells at IC50 after 48 hrs by cDNA microarray technique relative to control
# MCF7 [15] = assay: Upregulation of ADPN gene expression in human MCF7 cells at IC50 after 48 hrs by cDNA microarray technique relative to control
# MCF7 [16] = assay: Down regulation of ENST00000295859 gene expression in human MCF7 cells at IC50 after 48 hrs by cDNA microarray technique relative to control; outline: as §1
# MCF7 [17] = assay: Upregulation of ABCD2 gene expression in human MCF7 cells at IC50 after 48 hrs by cDNA microarray technique relative to control
# HT-29 [18] = assay: Down regulation of FADS6 gene expression in human HT-29 cells at IC50 after 48 hrs by cDNA microarray technique relative to control; outline: as §1
# HT-29 [19] = assay: Down regulation of KELCHL gene expression in human HT-29 cells at IC50 after 48 hrs by cDNA microarray technique relative to control; outline: as §1
# HT-29 [20] = assay: Down regulation of RHOV gene expression in human HT-29 cells at IC50 after 48 hrs by cDNA microarray technique relative to control
# Outline: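 HT-29 cells were grown in DMEM with 10% heat-inactivated FBS at 37 °C under 5% CO2. Cultures of 8 × 10⁶ cells were treated for 48 h; controls got DMSO at ≤0.1% v/v final. Cells were detached with PBS-EDTA and total RNA was extracted with trizol/chloroform and RNeasy columns with on-column DNase. RNA was quantified by OD 260/280 before cDNA microarray comparison with control.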
# MCF7 [21] = assay: Upregulation of AY232284 gene expression in human MCF7 cells at IC50 after 48 hrs by cDNA microarray technique relative to control
# HT-29 [22] = assay: Down regulation of NIPSNAP3B gene expression in human HT-29 cells at IC50 after 48 hrs by cDNA microarray technique relative to control
# MCF7 [23] = assay: Upregulation of GALNT13 gene expression in human MCF7 cells at IC50 after 48 hrs by cDNA microarray technique relative to control
# HT-29 [24] = assay: Down regulation of SOCS4 gene expression in human HT-29 cells at IC50 after 48 hrs by cDNA microarray technique relative to control
# MCF7 [25] = assay: Down regulation of C9orf125 gene expression in human MCF7 cells at IC50 after 48 hrs by cDNA microarray technique relative to control; outline: as §2
# MCF7 [26] = assay: Upregulation of ANKRD35 gene expression in human MCF7 cells at IC50 after 48 hrs by cDNA microarray technique relative to control
# MCF7 [27] = assay: Upregulation of RHOH gene expression in human MCF7 cells at IC50 after 48 hrs by cDNA microarray technique relative to control
# HT-29 [28] = assay: Down regulation of MGC33637 gene expression in human HT-29 cells at IC50 after 48 hrs by cDNA microarray technique relative to control
# HT-29 [29] = assay: Down regulation of HSPA1A gene expression in human HT-29 cells at IC50 after 48 hrs by cDNA microarray technique relative to control; outline: as §1
# HT-29 [30] = assay: Down regulation of FLJ23436 gene expression in human HT-29 cells at IC50 after 48 hrs by cDNA microarray technique relative to control; outline: as §1
# HT-29 [31] = assay: Down regulation of C20orf178 gene expression in human HT-29 cells at IC50 after 48 hrs by cDNA microarray technique relative to control; outline: as §2
# HT-29 [32] = assay: Down regulation of LIR9 gene expression in human HT-29 cells at IC50 after 48 hrs by cDNA microarray technique relative to control; outline: as §1
# MCF7 [33] = assay: Down regulation of C11orf8 gene expression in human MCF7 cells at IC50 after 48 hrs by cDNA microarray technique relative to control; outline: as §2
# MCF7 [34] = assay: Down regulation of RHAG gene expression in human MCF7 cells at IC50 after 48 hrs by cDNA microarray technique relative to control
# MCF7 [35] = assay: Down regulation of PARP9 gene expression in human MCF7 cells at IC50 after 48 hrs by cDNA microarray technique relative to control
smiles,measurement,setting,value
COC(CN(c1ccccc1CO)S(=O)(=O)c1ccccc1[N+](=O)[O-])n1cnc2ncnc(Cl)c21 (racemic),fold change (FC),HT-29 [1],2.11
same,fold change (FC),MCF7 [2],2.09
same,fold change (FC),MCF7 [3],2.21
same,fold change (FC),MCF7 [4],-2.65
same,fold change (FC),HT-29 [5],-2.47
same,fold change (FC),HT-29 [6],2.27
same,fold change (FC),MCF7 [7],-2.08
same,fold change (FC),MCF7 [8],-2.15
same,fold change (FC),HT-29 [9],-3.22
same,fold change (FC),HT-29 [10],-2.02
same,fold change (FC),MCF7 [11],-2.45
same,fold change (FC),MCF7 [12],-2.46
same,fold change (FC),HT-29 [13],-2.02
same,fold change (FC),HT-29 [14],-2.06
same,fold change (FC),MCF7 [15],2.37
same,fold change (FC),MCF7 [16],-2.27
same,fold change (FC),MCF7 [17],2.25
same,fold change (FC),HT-29 [18],-2.34
O=C(OCC1c2ccccc2-c2ccccc21)N1CC(n2cnc3c(Cl)ncnc32)OCc2ccccc21 (racemic),fold change (FC),HT-29 [19],-2.02
same,fold change (FC),HT-29 [20],-2.07
same,fold change (FC),MCF7 [21],3.98
same,fold change (FC),HT-29 [22],-2.21
same,fold change (FC),MCF7 [23],3.23
same,fold change (FC),HT-29 [24],-2
same,fold change (FC),MCF7 [25],-3.38
same,fold change (FC),MCF7 [26],6.08
same,fold change (FC),MCF7 [27],2.2
same,fold change (FC),HT-29 [28],-2.25
same,fold change (FC),HT-29 [29],-2.2
same,fold change (FC),HT-29 [30],-2.2
same,fold change (FC),HT-29 [31],-2.21
same,fold change (FC),HT-29 [32],-2.08
same,fold change (FC),MCF7 [33],-2.88
same,fold change (FC),MCF7 [34],-6.26
same,fold change (FC),MCF7 [35],-3.23

# — ChEMBL document CHEMBL1821604, “Anticancer activity and cDNA microarray studies of a (RS)-1,2,3,5-tetrahydro-4,1-benzoxazepine-3-yl]-6-chloro-9H-purine, and an acyclic (RS)-O,N-acetalic 6-chloro-7H-purine” (Eur J Med Chem, 2011)
